Results on six compounds are retold here after ChEMBL document CHEMBL1157620, “1-(Aryl)-6-[alkoxyalkyl]-3-azabicyclo[3.1.0]hexanes and 6-(aryl)-6-[alkoxyalkyl]-3-azabicyclo[3.1.0]hexanes: a new series of potent and selective triple reuptake inhibitors” (J Med Chem, 2010).

The source made the active and inactive calls. No cut-off for these calls is given here. Bounds are passed on as bounds.

The target in data set [1] is Sodium-dependent dopamine transporter (Homo sapiens, UniProt Q01959). As to the kind of experiment: Displacement of [3H]WIN-35428 from human recombinant DAT expressed in BacMam virus-transduced cells by scintillation proximity assay. The format is cell-based. For orientation: Displacement assays read how much labelled ligand stays bound in the presence of the test substance.
Sodium-dependent dopamine transporter, sequence (Q01959 whole entry): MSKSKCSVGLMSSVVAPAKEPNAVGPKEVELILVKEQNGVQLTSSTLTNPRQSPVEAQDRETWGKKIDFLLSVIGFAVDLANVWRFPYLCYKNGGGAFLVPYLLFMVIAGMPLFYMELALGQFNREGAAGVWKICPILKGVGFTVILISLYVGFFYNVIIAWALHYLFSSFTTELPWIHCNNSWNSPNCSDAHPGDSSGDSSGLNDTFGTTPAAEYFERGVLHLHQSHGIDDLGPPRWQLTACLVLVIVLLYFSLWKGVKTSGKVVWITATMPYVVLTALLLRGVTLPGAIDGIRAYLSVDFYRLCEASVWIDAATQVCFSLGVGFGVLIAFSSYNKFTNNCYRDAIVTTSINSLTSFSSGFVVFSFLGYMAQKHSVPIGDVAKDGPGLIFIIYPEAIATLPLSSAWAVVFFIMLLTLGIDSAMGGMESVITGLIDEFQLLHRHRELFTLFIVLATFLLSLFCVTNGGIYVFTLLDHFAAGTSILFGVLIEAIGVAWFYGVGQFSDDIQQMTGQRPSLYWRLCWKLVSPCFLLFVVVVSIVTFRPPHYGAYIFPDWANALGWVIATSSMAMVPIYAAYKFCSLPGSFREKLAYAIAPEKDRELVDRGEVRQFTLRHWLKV

Data set [2] has as its target Sodium-dependent serotonin transporter (Homo sapiens, UniProt P31645). The data set can be described thus: Displacement of [3H]citalopram from human recombinant SERT expressed in BacMam virus-transduced cells by scintillation proximity assay. The data set is classed as cell-based. In short, it runs like this:
(§1)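 BacMam-transduced membranes in SPA format. SERT: 1 mg/mL beads, 6 μg/mL membranes, 3 nM [3H]citalopram. NET: 2 mg/mL beads, 40 μg/mL membranes, 10 nM [3H]nisoxetine. Incubated overnight at room temperature; pKi from pIC50 by Cheng-Prusoff.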

The target in data set [3] is T1, Cytochrome P450 1A2 (Homo sapiens, UniProt P05177).
T1 sequence (P05177 whole entry): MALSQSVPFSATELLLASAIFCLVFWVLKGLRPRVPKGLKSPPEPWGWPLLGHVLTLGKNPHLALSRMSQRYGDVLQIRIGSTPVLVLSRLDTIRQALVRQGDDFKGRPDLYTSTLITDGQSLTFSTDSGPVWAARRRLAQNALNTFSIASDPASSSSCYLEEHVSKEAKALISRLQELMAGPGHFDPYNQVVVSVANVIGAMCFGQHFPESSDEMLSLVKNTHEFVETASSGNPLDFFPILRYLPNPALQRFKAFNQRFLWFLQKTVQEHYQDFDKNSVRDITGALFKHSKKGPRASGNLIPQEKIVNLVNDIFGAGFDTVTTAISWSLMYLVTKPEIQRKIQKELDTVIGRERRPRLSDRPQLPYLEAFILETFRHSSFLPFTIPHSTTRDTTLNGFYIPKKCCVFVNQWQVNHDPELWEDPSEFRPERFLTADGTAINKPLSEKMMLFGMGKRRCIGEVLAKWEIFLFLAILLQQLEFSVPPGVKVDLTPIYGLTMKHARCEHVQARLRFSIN
The data set can be described thus: Inhibition of human CYP1A2 by fluorescence assay. The data set is classed as ADME. The method, boiled down: (§2)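 Recombinant human P450 bactosomes (0.1 mg/mL) in 50 mM phosphate, pH 7.4. Test compound at 0.1-10 μM, preincubated 10 min at 37 °C with fluorogenic substrate: ethoxyresorufin 0.5 μM (1A2), FCA 50 μM (2C9), BMC 10 μM (2C19), MMC 10 μM (2D6).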

Data set [4] deals with Sodium-dependent noradrenaline transporter (Homo sapiens, UniProt P23975). The data set can be described thus: Displacement of [3H]nisoxetine from human recombinant NET expressed in BacMam virus-transduced cells by scintillation proximity assay. The format is cell-based. In short, it runs like this:
as §1

The target of data set [5] is Cytochrome P450 2D6 (Homo sapiens, UniProt P10635). As to the kind of experiment: Inhibition of human […] by fluorescence assay. The data set is classed as ADME. The method, boiled down:
as §2

Data set [6] addresses Cytochrome P450 2C19 (Homo sapiens, UniProt P33261). The data set can be described thus: Inhibition of human CYP2C19 by fluorescence assay. The format is ADME. The method, boiled down: as §2
The target of data set [7] is Cytochrome P450 2C9 (Homo sapiens, UniProt P11712). As to the kind of experiment: Inhibition of human CYP2C9 by fluorescence assay. The format is ADME. In short, it runs like this:
as §2

Data set [8] has as its target Cytochrome P450 3A4 (Homo sapiens, UniProt P08684). The data set can be described thus: Inhibition of human CYP3A4 by fluorescence assay.
A short description of data set [9]: Intrinsic clearance in rat liver microsomes assessed per gram of protein at 0.5 uM after 30 mins by HPLC-MS/MS analysis. The data set is classed as ADME, Microsome. The note with it: liver microsomes. In short, it runs like this:
(§3)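 Compound at 0.5 μM with rat or human liver microsomes (0.5 mg protein/mL), 50 mM phosphate, pH 7.4, 37 °C, started with NADPH. Sampled at 0-30 min, acetonitrile quench, HPLC-MS/MS. CLi from first-order elimination constant, scaled assuming 52.5 mg microsomal protein/g.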
For orientation: Microsomes from liver hold many membrane-bound enzymes, among them those of drug oxidation.

Data set [10] in a line: Intrinsic clearance in human liver microsomes assessed per gram of protein at 0.5 uM after 30 mins by HPLC-MS/MS analysis. The format is ADME, Microsome. The conditions noted are these: liver microsomes. The method, boiled down:
as §3

Data set [11] has as its system Mus musculus. The data set can be described thus: Potentiation of 5-hydroxytryptophan-induced stereotpic behavior in CD1 mouse at 10 mg/kg, po administered 120 mins before 5HTP challenge measured for 30 mins. The format is functional, organism-based. On the set-up: dose 10 mg/kg. In short, it runs like this:
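Naive male CD-1 mice (25-30 g) were dosed orally 120 min before an ip injection of 5-HTP (100 mg/kg). Each mouse was then placed alone in a perspex box and videotaped. For the next 30 min, observers scored aimless hyperlocomotor activity, hind-limb abduction, flat body posture, head twitches/tremor and body tremor.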

Data set [12] concerns Rattus norvegicus. The data set can be described thus: Increase in extracellular dopamine level in frontal cortex of free moving CD rat at 1 mg/kg, ip after 3 hrs by microdialysis. The format is functional, organism-based. On the set-up: dose 1 mg/kg. In short, it runs like this:
(§4)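 Male CD rats, 280-310 g, with microdialysis probe in left medial prefrontal cortex, freely moving, locomotion recorded at the same time. Dosed ip at 0.1, 0.3 or 1 mg/kg. Dialysate collected every 20 min after 2 h of perfusion, for 3 h post dose. NA, DA and 5-HT by HPLC with electrochemical detection; two-way repeated-measures ANOVA.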

Data set [13] is filed under the species Homo sapiens. The data set can be described thus: Selectivity for human recombinant SERT over human recombinant DAT.
Data set [14] concerns Mus musculus. The data set can be described thus: Increase in spontaneous locomotor activity in CD1 mouse at 10 mg/kg, po administered 120 mins before test measured for 30 mins. The data set is classed as functional, organism-based. Also on record: dose 10 mg/kg. In short, it runs like this: (§5)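 CD-1 mice dosed orally at 3, 10 or 30 mg/kg, 120 min before test. Total distance travelled recorded over 30 min in infrared activity boxes.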

Data set [15] deals with Mus musculus. The data set can be described thus: Antidepressant-like activity in CD1 mouse assessed as reduction in immobility time at 10 mg/kg, po administered 120 mins before test by forced swimming test. The data set is classed as functional, organism-based. On the set-up: dose 10 mg/kg. The method, boiled down: (§6)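 Naive male CD-1 mice, 25-30 g, dosed orally 120 min before the swim test. Immobility (floating upright, only small movements to keep the head above water) was scored over the last 4 min of a 6 min session by an observer blind to treatment, from video.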

In data set [16] the test system is Mus musculus. The data set can be described thus: Increase in spontaneous locomotor activity in CD1 mouse at 30 mg/kg, po administered 120 mins before test measured for 30 mins. The format is functional, organism-based. Also on record: dose 30 mg/kg. In short, it runs like this: as §5
Data set [17] deals with Rattus norvegicus. The data set can be described thus: Enhancement of locomotor activity of CD rat at 1 mg/kg, ip. On the set-up: dose 1 mg/kg. The format is functional, organism-based. The method, boiled down:
as §4

The subject of data set [18] is Rattus norvegicus. The data set can be described thus: Increase in extracellular norepinephrine level in frontal cortex of free moving CD rat at 1 mg/kg, ip after 3 hrs by microdialysis. The data set is classed as functional, organism-based. Also on record: dose 1 mg/kg. The method, boiled down: as §4
Data set [19] has as its system Mus musculus. As to the kind of experiment: Increase in spontaneous locomotor activity in CD1 mouse at 3 mg/kg, po administered 120 mins before test measured for 30 mins. The data set is classed as functional, organism-based. Also on record: dose 3 mg/kg. In short, it runs like this: as §5
Data set [20] concerns Mus musculus. As to the kind of experiment: Potentiation of 5-hydroxytryptophan-induced stereotpic behavior in po dosed CD1 mouse administered 120 mins before 5HTP challenge measured for 30 mins. The data set is classed as functional, organism-based. The method, boiled down:
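CD-1 mice dosed orally 120 min before 5-HTP (100 mg/kg ip). Videotaped for 30 min and scored for hyperlocomotion, hind-limb abduction, flat body posture, head twitches/tremor and body tremor.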

The test system of data set [21] is Mus musculus. As to the kind of experiment: Antidepressant-like activity in CD1 mouse assessed as reduction in immobility time at 3 mg/kg, po administered 120 mins before test by forced swimming test. The data set is classed as functional, organism-based. On the set-up: dose 3 mg/kg. In short, it runs like this:
as §6

The subject of data set [22] is Rattus norvegicus. As to the kind of experiment: Increase in extracellular serotonin level in frontal cortex of free moving CD rat at 1 mg/kg, ip after 3 hrs by microdialysis. The format is functional, organism-based. Also on record: dose 1 mg/kg. In short, it runs like this: as §4

Cytochrome P450 3A4, sequence (P08684 whole entry): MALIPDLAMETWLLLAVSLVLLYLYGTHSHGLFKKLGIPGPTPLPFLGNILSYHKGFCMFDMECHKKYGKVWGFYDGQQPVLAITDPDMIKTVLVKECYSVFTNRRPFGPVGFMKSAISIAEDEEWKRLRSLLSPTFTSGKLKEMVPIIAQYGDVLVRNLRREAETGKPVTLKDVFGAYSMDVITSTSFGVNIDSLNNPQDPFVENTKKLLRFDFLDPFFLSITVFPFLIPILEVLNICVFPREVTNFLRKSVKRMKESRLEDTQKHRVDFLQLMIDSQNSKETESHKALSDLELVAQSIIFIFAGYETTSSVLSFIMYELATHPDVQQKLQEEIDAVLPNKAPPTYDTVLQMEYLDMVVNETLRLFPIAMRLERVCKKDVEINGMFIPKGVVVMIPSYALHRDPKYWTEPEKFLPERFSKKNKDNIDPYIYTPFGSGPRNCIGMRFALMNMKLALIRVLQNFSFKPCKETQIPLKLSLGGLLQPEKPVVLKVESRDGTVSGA
Cytochrome P450 2C19, sequence (P33261 whole entry): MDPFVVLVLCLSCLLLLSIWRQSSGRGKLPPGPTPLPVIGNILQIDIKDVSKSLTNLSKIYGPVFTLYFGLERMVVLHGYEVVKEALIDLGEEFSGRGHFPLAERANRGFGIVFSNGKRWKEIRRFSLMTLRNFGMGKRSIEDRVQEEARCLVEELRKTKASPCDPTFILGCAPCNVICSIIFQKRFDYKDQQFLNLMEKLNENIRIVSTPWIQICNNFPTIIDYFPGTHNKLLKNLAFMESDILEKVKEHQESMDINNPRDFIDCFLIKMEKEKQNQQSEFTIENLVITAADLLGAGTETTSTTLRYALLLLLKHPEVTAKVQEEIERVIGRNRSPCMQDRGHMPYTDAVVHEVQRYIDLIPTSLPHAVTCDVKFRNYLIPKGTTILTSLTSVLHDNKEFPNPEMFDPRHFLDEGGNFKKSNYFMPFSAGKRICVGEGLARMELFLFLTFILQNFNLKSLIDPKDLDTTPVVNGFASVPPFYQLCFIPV
Sodium-dependent serotonin transporter, sequence (P31645 whole entry): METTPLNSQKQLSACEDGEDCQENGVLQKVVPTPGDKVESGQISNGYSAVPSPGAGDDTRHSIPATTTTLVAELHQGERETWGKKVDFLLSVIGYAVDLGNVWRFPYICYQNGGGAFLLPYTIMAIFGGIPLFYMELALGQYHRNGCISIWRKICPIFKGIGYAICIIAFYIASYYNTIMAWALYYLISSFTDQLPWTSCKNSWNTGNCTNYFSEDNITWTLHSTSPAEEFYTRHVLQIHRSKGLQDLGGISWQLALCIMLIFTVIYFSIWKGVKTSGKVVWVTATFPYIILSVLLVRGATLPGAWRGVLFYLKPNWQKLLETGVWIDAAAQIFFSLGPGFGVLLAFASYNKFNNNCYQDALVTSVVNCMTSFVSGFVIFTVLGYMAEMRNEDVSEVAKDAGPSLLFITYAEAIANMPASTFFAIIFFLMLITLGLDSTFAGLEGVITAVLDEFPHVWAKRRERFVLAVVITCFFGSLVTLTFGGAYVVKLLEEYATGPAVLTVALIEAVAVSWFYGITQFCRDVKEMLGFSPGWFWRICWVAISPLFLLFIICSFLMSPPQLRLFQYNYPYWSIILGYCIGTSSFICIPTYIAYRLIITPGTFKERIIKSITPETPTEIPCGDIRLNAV
Cytochrome P450 2D6, sequence (P10635 whole entry): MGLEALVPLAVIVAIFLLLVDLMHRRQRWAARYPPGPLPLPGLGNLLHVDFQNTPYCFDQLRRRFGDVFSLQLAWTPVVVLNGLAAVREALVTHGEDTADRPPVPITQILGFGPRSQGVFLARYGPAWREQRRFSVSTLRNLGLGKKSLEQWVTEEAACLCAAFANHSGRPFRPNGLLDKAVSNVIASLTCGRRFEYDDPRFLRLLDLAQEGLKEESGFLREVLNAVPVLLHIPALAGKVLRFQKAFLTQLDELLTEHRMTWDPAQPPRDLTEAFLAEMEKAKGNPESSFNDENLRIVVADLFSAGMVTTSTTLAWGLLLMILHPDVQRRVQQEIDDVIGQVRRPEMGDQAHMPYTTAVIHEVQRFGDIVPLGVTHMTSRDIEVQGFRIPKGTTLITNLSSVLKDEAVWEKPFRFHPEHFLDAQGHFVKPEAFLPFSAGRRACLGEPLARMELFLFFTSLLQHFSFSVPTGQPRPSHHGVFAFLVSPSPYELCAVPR
Sodium-dependent noradrenaline transporter, sequence (P23975 whole entry): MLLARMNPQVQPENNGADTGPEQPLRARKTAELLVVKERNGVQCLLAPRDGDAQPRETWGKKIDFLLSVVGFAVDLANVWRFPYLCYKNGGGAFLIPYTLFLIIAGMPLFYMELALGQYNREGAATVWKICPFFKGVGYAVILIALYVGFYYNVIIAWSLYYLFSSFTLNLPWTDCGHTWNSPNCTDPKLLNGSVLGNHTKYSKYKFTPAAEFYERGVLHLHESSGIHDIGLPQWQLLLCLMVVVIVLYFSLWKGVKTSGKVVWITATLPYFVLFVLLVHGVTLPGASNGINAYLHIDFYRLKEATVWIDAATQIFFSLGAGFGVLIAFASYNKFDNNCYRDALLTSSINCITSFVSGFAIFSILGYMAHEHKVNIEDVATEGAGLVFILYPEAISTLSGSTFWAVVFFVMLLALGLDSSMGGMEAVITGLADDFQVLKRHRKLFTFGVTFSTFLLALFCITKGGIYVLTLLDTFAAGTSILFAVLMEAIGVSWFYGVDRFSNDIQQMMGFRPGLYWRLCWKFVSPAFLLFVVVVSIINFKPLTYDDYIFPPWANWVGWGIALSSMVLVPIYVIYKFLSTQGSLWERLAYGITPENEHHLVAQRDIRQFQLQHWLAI
Cytochrome P450 2C9, sequence (P11712 whole entry): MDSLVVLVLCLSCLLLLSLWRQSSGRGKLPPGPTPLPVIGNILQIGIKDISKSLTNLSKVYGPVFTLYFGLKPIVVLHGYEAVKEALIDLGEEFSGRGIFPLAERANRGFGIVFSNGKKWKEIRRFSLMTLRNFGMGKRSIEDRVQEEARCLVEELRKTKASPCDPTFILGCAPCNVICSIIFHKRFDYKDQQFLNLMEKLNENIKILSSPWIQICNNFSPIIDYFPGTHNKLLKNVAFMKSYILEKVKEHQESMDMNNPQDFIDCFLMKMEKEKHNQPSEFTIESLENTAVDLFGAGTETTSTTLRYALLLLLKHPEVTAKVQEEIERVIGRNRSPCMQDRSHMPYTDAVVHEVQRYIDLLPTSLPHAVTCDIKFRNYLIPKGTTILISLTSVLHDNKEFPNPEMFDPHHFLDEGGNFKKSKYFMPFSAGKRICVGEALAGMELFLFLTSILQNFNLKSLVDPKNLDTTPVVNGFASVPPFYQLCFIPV

In general, Ki refers to the equilibrium dissociation constant of an inhibitor or competing ligand from its target. Usually IC50 stands for the concentration needed to halve the response being measured. Low readings indicate greater potency, high ones weaker potency. Turning to `Clc1ccc([C@@]2(COCC3CC3)[C@@H]3CNC[C@@H]32)cc1Cl`, the Ki in data set [1] was 10 nM; in data set [2] it was 0.631 nM; in data set [4], 7.94 nM. The IC50 was above 10 µM in data set [3], 1 µM in data set [5], above 10 µM in data set [6] and above 10 µM in data set [7].
`CCOC[C@H]1[C@@H]2CNC[C@@]21c1ccc(Cl)c(Cl)c1` (relative stereo): the 50% inhibitory concentration (IC50) in [8] is above 9 µM; in [3] it was above 9 µM; in [5], 4 µM; in data set [6] it was above 9 µM; in data set [7], above 9 µM. In addition, the inhibition constant Ki in data set [1] is 25.1 nM; in data set [2], 0.398 nM; in data set [4], 1.58 nM.
One may read the CLint scaled as the capacity of the preparation to metabolise the compound, expressed as a volume cleared per time. As to `COC[C@@H]1[C@H]2CNC[C@]21c1ccc2ccccc2c1` (stereo in doubt), the intrinsic clearance (CLint scaled) at 0.5 µM in [9] was 3.9 mL/min/kg; in data set [10], 2.2 mL/min/kg. The IC50 was above 4 µM in data set [8]; 0.9 µM in [3]; above 4 µM in data set [5]; above 4 µM in [6]; above 4 µM in [7]. Further, the inhibition constant (Ki) was 25.1 nM in data set [1], 0.0794 nM in data set [2] and 0.631 nM in data set [4].
Take `CC(C)OC[C@@H]1[C@H]2CNC[C@]21c1ccc(Cl)c(Cl)c1` (stereo in doubt): the CLint scaled at 0.5 µM in data set [9] was below 0.5 mL/min/kg; in [10], 1.4 mL/min/kg. Moreover, the half-maximal inhibitory concentration (IC50) in data set [8], in data set [3], in data set [5], in data set [6] and in data set [7] was above 8 µM throughout. For the same compound, the inhibition constant Ki in data set [1] was 5.01 nM; in data set [2], 0.126 nM; in data set [4] it was 0.251 nM.
On to `CN(C)CCCC1(c2ccc(F)cc2)OCc2cc(C#N)ccc21` (configuration not stated), for which the outcome in data set [11] was Active.
As for `CCOC[C@H]1[C@@H]2CNC[C@@]21c1ccc(Cl)c(Cl)c1`, the outcome in data set [12], in data set [14], in [15], in data set [17], in data set [18] and in data set [21] was Active. Moreover, in data set [22], the result was Active. In addition, in data set [13], the Selectivity ratio is 50. In addition, the outcome in data set [16] and in data set [19] was inactive. In addition, the Activity result in [20] is “Dose-dependent effect”.
